Screens: PubChem, several laboratories
UBC13 polyUb = UBC13 polyubiquitin chain formation inhibitors, primary screen, biochemical, TR-FRET, uHTS | Ubiquitin-conjugating enzyme E2 N (Homo sapiens), P61088 | inhibition, % at 20 µM | hit rate 0.47% among 330,000 | AID 485273, 2010; in the data active = inhibition above about 45%, passing the limit was not always enough
DNA FID counter = compounds displacing fluorescent DNA intercalator, primary screen, artefact control for HCV NS3 helicase inhibitor project, biochemical, FID fluorescence; inhibition, % at 7.9 µM; DNA fluorescent intercalator displacement; AID 1845, 2009; hit rate 0.17% among 290,000; in the data active = inhibition above about 37%;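 also: 0% = vehicle and 100% = reference compound; higher means more ethidium bromide displaced from hairpin DNA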
Neddyl block = inhibitors of cullin neddylation, primary screen, biochemical, TR-FRET, uHTS, NAE and Ubc12 | NEDD8-conjugating enzyme Ubc12 (Homo sapiens) + NEDD8-activating enzyme E1 regulatory … | calls only at 25 µM | hit rate 0.58% among 360,000; in the data active = inhibition above about 36%
Target sequence (P61081 whole entry, looked up): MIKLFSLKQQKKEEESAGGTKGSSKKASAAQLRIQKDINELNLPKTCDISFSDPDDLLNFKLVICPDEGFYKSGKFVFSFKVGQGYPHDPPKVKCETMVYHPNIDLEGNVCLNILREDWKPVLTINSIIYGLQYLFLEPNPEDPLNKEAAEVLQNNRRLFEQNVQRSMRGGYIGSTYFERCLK
Target sequence (Q13564 whole entry, looked up): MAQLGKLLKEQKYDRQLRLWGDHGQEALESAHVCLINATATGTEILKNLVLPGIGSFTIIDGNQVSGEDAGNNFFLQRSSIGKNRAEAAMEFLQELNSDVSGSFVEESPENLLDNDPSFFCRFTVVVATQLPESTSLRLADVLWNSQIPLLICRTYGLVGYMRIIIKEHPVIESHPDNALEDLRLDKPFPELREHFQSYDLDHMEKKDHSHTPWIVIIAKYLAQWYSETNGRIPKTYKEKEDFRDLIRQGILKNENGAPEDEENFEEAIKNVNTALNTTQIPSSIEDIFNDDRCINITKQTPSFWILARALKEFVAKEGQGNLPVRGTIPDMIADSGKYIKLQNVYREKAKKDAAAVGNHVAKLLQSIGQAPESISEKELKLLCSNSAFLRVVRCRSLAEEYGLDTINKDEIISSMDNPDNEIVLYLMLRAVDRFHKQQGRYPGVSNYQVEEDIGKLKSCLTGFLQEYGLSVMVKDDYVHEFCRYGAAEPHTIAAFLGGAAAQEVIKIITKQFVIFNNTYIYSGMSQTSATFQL
RAD52 inh = RAD52 DNA annealing inhibitors, primary screen, biochemical, FRET, single point, set 2 | hit rate 0.46% among 360,000 | recombinant RAD52 DNA annealing, FRET fluorescence | DNA repair protein RAD52 homolog (Homo sapiens), P43351 | inhibition, % at 18.7 µM | AID 651710, 2012;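 active = every replicate showing at least 50% inhibition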
RAD54 branch = inhibitors of human RAD54 branch migration, primary screen, biochemical, fluorescence, single point. DNA repair and recombination protein RAD54-like (Homo sapiens), Q92698. RAD54 Holliday junction branch migration, FAM/BHQ fluorescence. inhibition, % at 10.4 µM. hit rate 0.14% among 360,000. AID 602329, 2012;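 active = mean normalized replicate activity at least 40 and at least half of replicates scoring 40 or more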;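 also: 0% = median of neutral control wells and 100% = median of positive control wells; inhibitors cause a drop in the FAM fluorescence signal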
Apaf-1 inh = inhibitors of human Apaf-1 apoptosome, primary screen, biochemical, DEVD-Rh110 fluorescence, uHTS. Apoptotic protease-activating factor 1 (Homo sapiens), O14727. reconstituted apoptosome caspase-3 activity. inhibition, % at 20 µM. hit rate 0.71% among 330,000. AID 489030, 2010; active = inhibition of at least 40% at 20 µM;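 also: plate controls were DMSO wells for no effect and DEVD-CHO caspase inhibitor wells for full effect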
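Assay system – apoptosome proteins · Medium – Hepes buffer, pH 7.5 · Also added – cytochrome c with DEVD-Rh110 · Timing – 30 min compound preincubation, 50 min activation, room temperature · Detection – Rh110 fluorescence, excitation 480 nm, emission 540 nm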
Apaf-1 inh conf2 = Apaf-1 inhibitors, single-dose retest, confirmation, biochemical, fluorescence, DEVD-Rh110, 20 µM; shares compounds with Apaf-1 inh; reconstituted apoptosome, caspase-3 DEVD-Rh110 fluorescence; inhibition, % at 20 µM; hit rate 25% among 1,800;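 active = mean inhibition of at least 40% at 20 µM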;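 also: plate controls were DMSO wells for no effect and DEVD-CHO caspase inhibitor control wells for full effect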
Rh110 interf inh = Rh110 fluorescence interference by putative Apaf-1 inhibitors, confirmation, artefact control for Apaf-1 inhibitor project, biochemical, 20 µM; 1,800 tested, under 10 active; shares compounds with Apaf-1 inh; AID 504615, 2011; quenched caspase reaction; activation (fluorescence interference), % at 20 µM;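 active = signal rise of 40% or more at 20 µM, treated as a fluorescence artifact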
Apaf1 inh interf = fluorescence interference of Apaf-1 inhibitor hits, dose response, artefact control for Apaf-1 inhibitor project. 460 tested, under 10 active. IC50, µM. AID 588538, 2011. fluorescence interference counterscreen, Apaf-1 assay format. shares compounds with Apaf-1 inh; call rule not given here
Active calls of the source: *; i = inactive; . = no result given. A selection: hits, their analogues and other compounds. The true share with any hit is near 1.6%.

SMILES	UBC13 polyUb	DNA FID counter	Neddyl block	RAD52 inh	RAD54 branch	Apaf-1 inh	Apaf-1 inh conf2	Rh110 interf inh	others
COc1ccc(-c2cc(NCCc3ccncc3)n3ncnc3n2)cc1	4.8	-12.8	i	.	13.3	-1.3	.	.
Cc1ccccc1NC1=C/C(=N\S(=O)(=O)c2ccc(C(=O)O)cc2)c2ccccc2C1=O	-164.5	-12.1	i	-1.9	2.1	96.7*	98.2*	3.1	Apaf1 inh interf=>100
COc1ccc2[nH]c(=O)c(C(c3nnnn3CC3CCCO3)N3CCc4ccccc4C3)cc2c1 (stereo not drawn)	8.5	-0.1	i	-47.5	-10.1	5.1	.	.
COc1ccc(N)cc1-n1c(C)ccc1C	-26.6	-2.9	i	-25.4	.	83.7*	24.1	-1.6
C[C@H](CO)N1C[C@H](C)[C@H](CN(C)S(=O)(=O)c2ccc(Cl)cc2)Oc2ccc(NC(=O)CCN3CCOCC3)cc2C1=O	.	.	.	12.8	3.3	.	.	.
CCC(=O)N[C@H]1C=C[C@@H](CC(=O)NCc2ccc(OC)cc2)O[C@@H]1CO	.	.	.	-10.1	3.3	.	.	.
Cn1cnc(CCNC(=O)C[C@H]2CC[C@@H]3[C@H](COC[C@H](O)CN3C(=O)Nc3ccc(F)cc3)O2)c1	.	.	.	7.8	0.2	.	.	.
COC(=O)c1ccccc1-c1ccc(C(c2c(C)[nH][nH]c2=O)c2c(C)[nH][nH]c2=O)o1	-44.5	-12.1	i	-16.1	.	79.2*	30.5	5.8
Oc1ccccc1CNc1cccc2cccnc12	-121.4	1.0	i	3.3	.	94.7*	12.0	6.2
CC(=O)N1CCn2c3c(c(=O)c4cc(C)ccc42)CCC31 (stereo not drawn)	-13.5	-3.8	i	.	-16.2	73.1*	16.6	-1.0
Cc1cc(NS(=O)(=O)c2ccc(NC(=O)/C=C/c3ccc(Br)cc3)cc2)no1	-10.2	-26.6	i	1.1	2.1	6.6	.	.
Cc1cccc(NC(=O)Cn2c(O)c(N=NC(N)=S)c3ccccc32)c1	10.2	5.5	i	-1.5	-6.1	-30.9	.	.
CC=Cc1ccc2n(c1=O)C[C@H]1[C@H](CO)[C@@H](C(=O)N3CCc4ccccc4C3)[C@@H]2N1CC (mixture of isomers)	.	.	.	.	-5.3	.	.	.
CC(N=Cc1cccc(O)c1O)c1ccccc1 (stereo not drawn)	-19.4	-8.9	i	.	-0.6	71.3*	9.9	-2.8
CCOC(=O)c1c2c(n(C)c1C)C(=O)C(=O)c1ccc(Br)cc1-2	-60.9	1.9	i	.	1.7	95.6*	71.6*	5.8	Apaf1 inh interf=>100
Cc1ccc(/C=N/NC(=O)C(C)NC(=O)c2ccccc2)cc1 (stereo not drawn)	2.4	-5.0	i	-0.8	.	41.2*	8.0	-6.0
COc1cc(/C=N/NC(=O)c2ccc3nc[nH]c3c2)cc(OC)c1OC	-6.2	-12.1	.	.	.	-7.6	.	.
CNC[C@@H]1OCCCC[C@H](C)Oc2ccc(N(C)C)cc2C(=O)N([C@H](C)CO)C[C@@H]1C	.	.	.	-54.8	-8.2	.	.	.
COc1ccc(CC(=O)N(C)CC(=O)Nc2ccccc2C(F)(F)F)cc1S(=O)(=O)N1CCOCC1	7.9	.	i	.	-7.1	46.4*	36.8	1.8
O=C(C[C@@H]1C[C@H]2c3cc(NC(=O)Nc4ccc(C(F)(F)F)cc4)ccc3O[C@H]2[C@@H](CO)O1)NCc1ccc(Cl)cc1	.	.	.	17.9	1.7	.	.	.
[O-]/C(=C(\C(=S)Nc1cccc2ccccc12)[n+]1ccccc1)c1ccc(Cl)s1	-11.6	0.2	i	.	.	47.0*	15.2	-1.7
CC(=O)N=Cc1c(C)c(C#N)c(=O)n(C)c1O	-12.7	-3.4	i	-74.1	.	43.9*	-1.8	-0.9
COc1ccc(/C=C2/C(=O)N(c3cccc(F)c3)N=C2C)c(OC)c1	-22.3	-0.6	i	-9.3	13.7	89.7*	17.3	1.6
CCCc1[nH]nc2c1C(c1ccc(OC)c(CSC3=NCCS3)c1)C(C#N)=C(N)O2 (stereo not drawn)	-0.9	-28.1	i	.	-6.6	41.0*	42.9*	11.2	Apaf1 inh interf=>100
O=c1[nH]c(N2CCOCC2)cc2ccccc12	-6.0	.	.	-0.3	-1.5	92.5*	74.0*	1.9	Apaf1 inh interf=>100
SMILES	UBC13 polyUb	DNA FID counter	Neddyl block	RAD52 inh	RAD54 branch	Apaf-1 inh	Apaf-1 inh conf2	Rh110 interf inh	others
N#Cc1c(N)nc2c(c1N)CC(=O)N2c1ccccc1-c1ccccc1	-2.3	-2.5	i	.	-0.3	0.4	.	.
CN1c2ccccc2C(C)(C)C12C=Nc1c(cc(N3CCOCC3)c3ccccc13)O2 (stereo not drawn)	-15.5	-5.5	.	.	-8.3	68.5*	19.2	2.9
COc1ccc2oc(C(=O)OCC(=O)N(C)Cc3ccccc3)c(C)c2c1	6.4	.	.	-21.9	-7.0	19.2	.	.
CCOC(=O)N1CCc2c(sc3c2C(=O)NC(c2ccccc2)N3)C1 (stereo not drawn)	-21.9	-6.3	.	.	-11.8	81.1*	19.6	0.6
CCCc1cc(-c2ccc3c(c2)COc2c4ccccc4nn2-3)on1	12.7	.	.	-2.1	-12.7	-2.9	.	.
CN1C(=O)c2cc(NS(C)(=O)=O)ccc2OC[C@H]2O[C@@H](CC(=O)NC3CCCCC3)CC[C@@H]21	.	.	.	1.6	2.6	.	.	.
COc1ccc(N/C=C2\CCc3ccccc3C2=O)cc1	-67.1	6.8	i	7.3	-4.3	79.2*	36.1	16.2
Cc1cccc(OCC(O)Cn2c(=N)n(Cc3ccccc3)c3ccccc32)c1 (stereo not drawn)	36.2	23.6	i	11.5	19.3	57.8*	11.4	11.0
C/C(=N\NC(=O)Cc1ccc(Cl)cc1)c1ccccc1O	7.6	-7.8	.	-45.5	-4.0	8.8	.	.
